Reference: paper PMC8207330 (Leukemia research, 2017)
“And” between values parts separate entries of the source, which are not always exact repeats. Identical values can stand only once. Like-named read-outs stand apart in the source and are kept apart here.

Assays:
[1] = test system: patients with JAK2^V617F-positive myelofibrosis, essential thrombocythemia, or polycythemia vera; type: in vivo
[2] = Pharmacokinetics in patients; type: in vivo, human
[3] = test system: patients with JAK2^V617F-positive myelofibrosis, essential thrombocythemia, or polycythemia vera; assay: Clinical efficacy; type: in vivo, human
Outline: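 Multicentre, nonrandomised, open-label phase 1 of the oral test compound given once daily in 28-day cycles. 3 + 3 escalation through 30, 60, 120, 240 and 200 mg. A 120 mg lead-in for 14–28 days was followed by 200 or 300 mg, and 120 mg was used for dose confirmation. Response was scored by IWG clinical-improvement criteria, or European LeukemiaNet criteria for PV/ET, with duration counted in cycles. Analysis was descriptive.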

[4] = cohort 6, 120 mg (Cycle 1a), N = 8
[5] = cohort 6, 200 mg (Cycle 1b), N = 7
[6] = cohort 7, 120 mg (Cycle 1a), N = 6
[7] = cohort 7, 300 mg (Cycle 1b), N = 5
[8] = cohort L (withdrawn in lead-in phase), 120 mg, N = 1
[9] = cycle 1, cohort 1, 30 mg, N = 3
[10] = cycle 1, cohort 2, 60 mg, N = 3
[11] = cycle 1, cohort 3, 120 mg, N = 10
[12] = cycle 1, cohort 4, 240 mg, N = 3
[13] = cycle 1, cohort 5, 200 mg, N = 3

Cc1cc(Nc2cc(CN3CCOCC3)c3nc(C)c(Cc4ccc(Cl)cc4F)n3n2)n[nH]1 [gandotinib]
Patients with ≥ 1 SAE possibly related to study drug ([1]; 30 mg (N = 3)): 0 n% | SAE possibly related: Anemia ([1]; 30 mg (N = 3)): 0 n% | SAE possibly related: Blood creatinine increased ([1]; 30 mg (N = 3)): 0 n% | SAE possibly related: Hyperkalemia ([1]; 30 mg (N = 3)): 0 n% | SAE possibly related: Hyperuricemia ([1]; 30 mg (N = 3)): 0 n% | SAE possibly related: Renal failure, acute ([1]; 30 mg (N = 3)): 0 n% | Patients with ≥ 1 SAE possibly related to study drug ([1]; 60 mg (N = 7)): 0 n% | SAE possibly related: Anemia ([1]; 60 mg (N = 7)): 0 n% | SAE possibly related: Blood creatinine increased ([1]; 60 mg (N = 7)): 0 n% | SAE possibly related: Hyperkalemia ([1]; 60 mg (N = 7)): 0 n% | SAE possibly related: Hyperuricemia ([1]; 60 mg (N = 7)): 0 n% | SAE possibly related: Renal failure, acute ([1]; 60 mg (N = 7)): 0 n% | Patients with ≥ 1 SAE possibly related to study drug ([1]; 120 mg (N = 34)): 0 n% | SAE possibly related: Anemia ([1]; 120 mg (N = 34)): 0 n% | SAE possibly related: Blood creatinine increased ([1]; 120 mg (N = 34)): 0 n% | SAE possibly related: Hyperkalemia ([1]; 120 mg (N = 34)): 0 n% | SAE possibly related: Hyperuricemia ([1]; 120 mg (N = 34)): 0 n% | SAE possibly related: Renal failure, acute ([1]; 120 mg (N = 34)): 0 n% | DLTs observed ([1]; 200 mg): 3 DLTs | Patients with ≥ 1 SAE possibly related to study drug ([1]; 200 mg (N = 15)): 4 (26.7) n% | SAE possibly related: Anemia ([1]; 200 mg (N = 15)): 1 (6.7) n% | SAE possibly related: Blood creatinine increased ([1]; 200 mg (N = 15)): 3 (20.0) n% | SAE possibly related: Hyperkalemia ([1]; 200 mg (N = 15)): 0 (0.0) n% | SAE possibly related: Hyperuricemia ([1]; 200 mg (N = 15)): 1 (6.7) n% | SAE possibly related: Renal failure, acute ([1]; 200 mg (N = 15)): 1 (6.7) n% | Patients with ≥ 1 SAE possibly related to study drug ([1]; 240 mg (N = 3)): 1 (33.3) n% | SAE possibly related: Anemia ([1]; 240 mg (N = 3)): 0 n% | SAE possibly related: Blood creatinine increased ([1]; 240 mg (N = 3)): 1 (33.3) n% | SAE possibly related: Hyperkalemia ([1]; 240 mg (N = 3)): 0 n% | SAE possibly related: Hyperuricemia ([1]; 240 mg (N = 3)): 0 n% | SAE possibly related: Renal failure, acute ([1]; 240 mg (N = 3)): 0 n% | Patients with ≥ 1 SAE possibly related to study drug ([1]; 300 mg (N = 5)): 1 (20.0) n% | SAE possibly related: Anemia ([1]; 300 mg (N = 5)): 0 n% | SAE possibly related: Blood creatinine increased ([1]; 300 mg (N = 5)): 0 n% | SAE possibly related: Hyperkalemia ([1]; 300 mg (N = 5)): 0 n% | SAE possibly related: Hyperuricemia ([1]; 300 mg (N = 5)): 0 n% | SAE possibly related: Renal failure, acute ([1]; 300 mg (N = 5)): 1 (20.0) n% | TEAE: nausea ([1]; 16 of 38 patients, majority grade 1): 42.1% | TEAE: diarrhea ([1]; 21 of 38 patients, majority grade 1): 55.3% | Patients with ≥ 1 SAE possibly related to study drug ([1]; Grade 3 and above, Total): 6 (15.8) n% | SAE possibly related: Anemia ([1]; Grade 3 and above, Total): 1 (2.6) n% | SAE possibly related: Blood creatinine increased ([1]; Grade 3 and above, Total): 1 (2.6) n% | SAE possibly related: Hyperkalemia ([1]; Grade 3 and above, Total): 0 n% | SAE possibly related: Hyperuricemia ([1]; Grade 3 and above, Total): 2 (5.3) n% | SAE possibly related: Renal failure, acute ([1]; Grade 3 and above, Total): 2 (5.3) n% | Patients with ≥ 1 SAE possibly related to study drug ([1]; Grade 4 and above, Total): 2 (5.3) n% | SAE possibly related: Anemia ([1]; Grade 4 and above, Total): 0 n% | SAE possibly related: Blood creatinine increased ([1]; Grade 4 and above, Total): 0 n% | SAE possibly related: Hyperkalemia ([1]; Grade 4 and above, Total): 0 n% | SAE possibly related: Hyperuricemia ([1]; Grade 4 and above, Total): 2 (5.3) n% | SAE possibly related: Renal failure, acute ([1]; Grade 4 and above, Total): 0 n% | SAE possibly related: Renal failure, acute ([1]; Total (N = 38), 2 MF, 1 ET, 1 PV): 4 (10.5) [2 MF, 1 ET, 1 PV] n% | SAE possibly related: Anemia ([1]; Total (N = 38), MF): 1 (2.6) MF n% | SAE possibly related: Blood creatinine increased ([1]; Total (N = 38), MF): 5 (13.2) MF n% | SAE possibly related: Hyperkalemia ([1]; Total (N = 38), MF): 1 (2.6) MF n% | SAE possibly related: Hyperuricemia ([1]; Total (N = 38), MF): 2 (5.3) MF n% | DLT: Blood creatinine increased [1, 4]: 3 (37.5) n (%) | DLT: Hyperkalemia [1, 4]: 0 n (%) | DLT: Hyperuricemia [1, 4]: 0 n (%) | DLT: Renal failure acute [1, 4]: 0 n (%) | Patients with DLT [1, 4]: 3 (37.5) n (%) | DLT: Blood creatinine increased [1, 5]: 3 (42.9) n (%) | DLT: Hyperkalemia [1, 5]: 0 n (%) | DLT: Hyperuricemia [1, 5]: 0 n (%) | DLT: Renal failure acute [1, 5]: 0 n (%) | Patients with DLT [1, 5]: 3 (42.9) n (%) | DLT: Blood creatinine increased [1, 6]: 0 n (%) | DLT: Hyperkalemia [1, 6]: 0 n (%) | DLT: Hyperuricemia [1, 6]: 0 n (%) | DLT: Renal failure acute [1, 6]: 0 n (%) | Patients with DLT [1, 6]: 0 n (%) | DLT: Blood creatinine increased [1, 7]: 1 (20.0) n (%) | DLT: Hyperkalemia [1, 7]: 0 n (%) | DLT: Hyperuricemia [1, 7]: 0 n (%) | DLT: Renal failure acute [1, 7]: 1 (20.0) n (%) | Patients with DLT [1, 7]: 2 (40.0) n (%) | DLT: Blood creatinine increased [1, 8]: 0 n (%) | DLT: Hyperkalemia [1, 8]: 0 n (%) | DLT: Hyperuricemia [1, 8]: 0 n (%) | DLT: Renal failure acute [1, 8]: 0 n (%) | Patients with DLT [1, 8]: 0 n (%) | DLT: Blood creatinine increased ([1]; cycle 1, Total, N = 37): 5 (13.5) n (%) | DLT: Hyperkalemia ([1]; cycle 1, Total, N = 37): 1 (2.7) n (%) | DLT: Hyperuricemia ([1]; cycle 1, Total, N = 37): 2 (5.4) n (%) | DLT: Renal failure acute ([1]; cycle 1, Total, N = 37): 1 (2.7) n (%) | Patients with DLT ([1]; cycle 1, Total, N = 37): 9 (24.3) n (%) | DLT: Blood creatinine increased [1, 9]: 0 n (%) | DLT: Hyperkalemia [1, 9]: 0 n (%) | DLT: Hyperuricemia [1, 9]: 0 n (%) | DLT: Renal failure acute [1, 9]: 0 n (%) | Patients with DLT [1, 9]: 0 n (%) | DLT: Blood creatinine increased [1, 10]: 0 n (%) | DLT: Hyperkalemia [1, 10]: 0 n (%) | DLT: Hyperuricemia [1, 10]: 0 n (%) | DLT: Renal failure acute [1, 10]: 0 n (%) | Patients with DLT [1, 10]: 0 n (%) | DLT: Blood creatinine increased [1, 11]: 0 n (%) | DLT: Hyperkalemia [1, 11]: 0 n (%) | DLT: Hyperuricemia [1, 11]: 0 n (%) | DLT: Renal failure acute [1, 11]: 0 n (%) | Patients with DLT [1, 11]: 0 n (%) | DLT: Blood creatinine increased [1, 12]: 0 n (%) | DLT: Hyperkalemia [1, 12]: 0 n (%) | DLT: Hyperuricemia [1, 12]: 1 (33.3) n (%) | DLT: Renal failure acute [1, 12]: 0 n (%) | Patients with DLT [1, 12]: 1 (33.3) n (%) | DLT: Blood creatinine increased [1, 13]: 1 (33.3) n (%) | DLT: Hyperkalemia [1, 13]: 1 (33.3) n (%) | DLT: Hyperuricemia [1, 13]: 1 (33.3) n (%) | DLT: Renal failure acute [1, 13]: 0 n (%) | Patients with DLT [1, 13]: 3 (100) n (%) | DLTs observed ([1]; first 3 tested doses (30, 60, 120 mg)): No DLTs | treatment discontinuation due to renal failure ([1]; most frequent adverse event resulting in discontinuation): 4 patients | Vd/F ([2]; human, plasma, oral): 682 L | half-life ([2]; human, plasma, oral): ~6 h | apparent clearance (CL/F) ([2]; mean value, CV of 68): 80.7 L/h | time at which maximum plasma concentration (Cmax) was reached ([2]; on average, after single and multiple doses): 4 h | partial response ([3]; ET (1 patient enrolled)): One | duration of clinic-hematologic partial response ([3]; PV patients): 3–16 cycles | JAK2^V617F allele burden reduction of ≥50% at any time ([3]; across all cohorts): 5 of 36 | palpable spleen length reduction of ≥ 50% at any time during therapy ([3]; across all cohorts): 20/32 and 20 of 32 | no clinic-hematologic response ([3]; of the 6 patients with PV): 3 patients | clinic-hematologic partial response ([3]; of the 6 patients with PV (2 in cohort 6, 1 in cohort 7)): 3 patients
